ChEMBL document CHEMBL4265871, “Novel alkylated azoles as potent antifungals” (Eur J Med Chem, 2017)
Values after ≈ are worked out from the molar mass of the structure shown.

Assays:
[1] = Selectivity index, ratio of EC50 for toxicity in human A549 cells to MIC100 for antifungal activity against Candida albicans ATCC 10231; type: cell-based; details: read-out: Selectivity Index
Outline: (§1)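 Selectivity index is the EC50 against the mammalian line (A549 or BEAS-2B) divided by the MIC against the given fungal strain.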

[2] = Hemolytic activity in mouse erythrocytes assessed as hemolysis level at 31.3 ug/ml incubated for 1 hr at 37 degC; type: ADME, cell-based, Erythrocyte; details: read-out: Activity
Outline: (§2)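 Mouse erythrocytes incubated 1 h at 37 °C with test agents over 1.95 to 125 µg/mL. Percent lysis is read for each concentration.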

[3] = Selectivity index, ratio of […] for toxicity in human A549 cells to MIC50 for antifungal activity against Aspergillus terreus ATCC MYA-3633; type: cell-based; details: read-out: Selectivity Index
[4] = Selectivity index, ratio of EC50 for toxicity in human BEAS2B cells to MIC50 for antifungal activity against ITC and FLC-susceptible Candida albicans ATCC MYA-2310; type: cell-based; details: BEAS-2B cells, read-out: Selectivity Index
Outline: (§3)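 Ratio of the compound's EC50 against BEAS-2B cells to its MIC against the named C. albicans strain. […] For C. albicans strains other than ATCC 10231, trailing growth meant MIC-2 was taken, meaning 50% growth inhibition.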

[5] = tested on: Candida albicans; assay: Antifungal activity against ITC and FLC-resistant Candida albicans ATCC 1237 incubated for 48 hrs by modified CLSI M27-A3 protocol based method; type: functional; details: ATCC 1237, 48 h
Outline: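 Because these Candida strains show trailing growth, MIC-2 was read, meaning 50% growth inhibition. Caspofungin and voriconazole were tested here; other controls came from earlier work.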

[6] = Toxicity in human BEAS2B cells assessed as reduction in cell viability incubated for 24 hrs by resazurin dye based assay; details: BEAS-2B cells
Outline: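 Toxicity tested in the nucleated lines A549 and BEAS-2B to give EC50 values. Selectivity index is EC50 against the mammalian line divided by the MIC against a given fungal strain.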

[7] = Selectivity index, ratio of EC50 for toxicity in human A549 cells to MIC50 for antifungal activity against ITC and FLC-resistant Candida albicans ATCC MYA-90819; type: cell-based; details: read-out: Selectivity Index; outline: as §1
[8] = Selectivity index, ratio of EC50 for toxicity in human A549 cells to MIC for antifungal activity against Candida parapsilosis ATCC 22019
[9] = tested on: Aspergillus terreus; assay: Antifungal activity against Aspergillus terreus ATCC MYA-3633 incubated for 48 hrs by CLSI M38-A2 protocol based method; type: functional; details: ATCC MYA-3633, 48 h, read-out: MIC100
[10] = tested on: Nakaseomyces glabratus; assay: Antifungal activity against Candida glabrata ATCC 2001 incubated for 48 hrs by modified CLSI M27-A3 protocol based method; type: functional; details: ATCC 2001, 48 h
[11] = Selectivity index, ratio of EC50 for toxicity in human BEAS2B cells to MIC100 for antifungal activity against Candida albicans ATCC 10231; type: cell-based; details: BEAS-2B cells, read-out: Selectivity Index; outline: as §1
[12] = Selectivity index, ratio of EC50 for toxicity in human A549 cells to MIC50 for antifungal activity against Candida albicans ATCC 64124; type: cell-based; details: read-out: Selectivity Index; outline: as §1
[13] = Selectivity index, ratio of EC50 for toxicity in human BEAS2B cells to MIC for antifungal activity against Candida parapsilosis ATCC 22019; details: BEAS-2B cells
[14] = Selectivity index, ratio of EC50 for toxicity in human BEAS2B cells to MIC50 for antifungal activity against Candida albicans ATCC 64124; type: cell-based; details: BEAS-2B cells, read-out: Selectivity Index; outline: as §1
[15] = Hemolytic activity in mouse erythrocytes assessed as hemolysis level at 7.8 ug/ml incubated for 1 hr at 37 degC; type: ADME, cell-based, Erythrocyte; details: read-out: Activity; outline: as §2
[16] = tested on: Candida parapsilosis; assay: Antifungal activity against Candida parapsilosis ATCC 22019 incubated for 48 hrs by modified CLSI M27-A3 protocol based method; type: functional; details: Lodderomyces parapsilosis, ATCC 22019, 48 h; read-out: MIC100
Outline: (§4)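 For C. albicans ATCC 10231, C. krusei ATCC 6258 and C. parapsilosis ATCC 22019, MIC-0 was read, meaning complete growth inhibition. For azole controls, MIC-2 (50% growth inhibition) was reported instead. Caspofungin and voriconazole were tested here; other controls came from earlier work.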

[17] = Selectivity index, ratio of EC50 for toxicity in human A549 cells to MIC50 for antifungal activity against ITC and FLC-resistant Candida albicans ATCC 1237; type: cell-based; details: read-out: Selectivity Index; outline: as §1
[18] = Hemolytic activity in mouse erythrocytes assessed as hemolysis level at 1.95 ug/ml incubated for 1 hr at 37 degC; type: ADME, cell-based, Erythrocyte; details: read-out: Activity; outline: as §2
[19] = Selectivity index, ratio of […] for toxicity in human A549 cells to MIC50 for antifungal activity against Aspergillus nidulans ATCC 38163; type: cell-based; details: read-out: Selectivity Index
[20] = Selectivity index, ratio of EC50 for toxicity in human A549 cells to MIC50 for antifungal activity against Candida krusei ATCC 6258
[21] = Selectivity index, ratio of […] for toxicity in human BEAS2B cells to MIC50 for antifungal activity against Aspergillus nidulans ATCC 38163; type: cell-based; details: BEAS-2B cells, read-out: Selectivity Index
[22] = Selectivity index, ratio of EC50 for toxicity in human BEAS2B cells to MIC50 for antifungal activity against ITC and FLC-susceptible Candida albicans ATCC MYA-2876; type: cell-based; details: BEAS-2B cells, read-out: Selectivity Index; outline: as §3
[23] = Selectivity index, ratio of EC50 for toxicity in human BEAS2B cells to MIC50 for antifungal activity against Candida glabrata ATCC 2001; type: cell-based; details: BEAS-2B cells, read-out: Selectivity Index; outline: as §1
[24] = Selectivity index, ratio of […] for toxicity in human A549 cells to MIC50 for antifungal activity against Aspergillus flavus ATCC MYA-3631; type: cell-based; details: read-out: Selectivity Index
[25] = tested on: Pichia kudriavzevii; assay: Antifungal activity against Candida krusei ATCC 6258 incubated for 48 hrs by modified CLSI M27-A3 protocol based method; type: functional; details: ATCC 6258, 48 h, read-out: MIC100; outline: as §4
[26] = tested on: Candida albicans; assay: Antifungal activity against ITC and FLC-resistant Candida albicans ATCC MYA-90819 incubated for 48 hrs by modified CLSI M27-A3 protocol based method; type: functional; details: ATCC MYA-90819, 48 h
[27] = tested on: Candida albicans; assay: Antifungal activity against Candida albicans ATCC 10231 incubated for 48 hrs by modified CLSI M27-A3 protocol based method; type: functional; details: ATCC 10231, 48 h, read-out: MIC100; outline: as §4
[28] = tested on: Aspergillus nidulans; assay: Antifungal activity against Aspergillus nidulans ATCC 38163 incubated for 48 hrs by CLSI M38-A2 protocol based method; type: functional; details: ATCC 38163, 48 h, read-out: MIC100
[29] = tested on: Aspergillus flavus; assay: Antifungal activity against Aspergillus flavus ATCC MYA-3631 incubated for 48 hrs by CLSI M38-A2 protocol based method; type: functional; details: ATCC MYA-3631, 48 h, read-out: MIC100
[30] = tested on: Candida albicans; assay: Antifungal activity against ITC and FLC-susceptible Candida albicans ATCC MYA-2310 incubated for 48 hrs by modified CLSI M27-A3 protocol based method; type: functional; details: ATCC MYA-2310, 48 h
[31] = Hemolytic activity in mouse erythrocytes assessed as hemolysis level at 3.9 ug/ml incubated for 1 hr at 37 degC; type: ADME, cell-based, Erythrocyte; details: read-out: Activity; outline: as §2

SMILES: CCCCC(O)(Cn1cncn1)c1ccc(Cl)cc1Cl (centres undefined) [HEXACONAZOLE]
- selectivity ratio [1]: 130
- hemolysis at 1 h, 31.3 ug/ml [2]: 0%
- selectivity ratio [3]: 32
- selectivity ratio [4]: 16
- MIC50 [5]: 24.8 µM (≈ 7.79 µg/mL)
- EC50 at 24 h [6]: > 31.3 µg/mL
- selectivity ratio [7]: 16
- selectivity ratio [8]: 1040
- MIC [9]: 3.1 µM (≈ 0.974 µg/mL)
- MIC50 [10]: 12.4 µM (≈ 3.9 µg/mL)
- selectivity ratio [11]: 130
- selectivity ratio [12]: 8
- selectivity ratio [13]: 1040
- selectivity ratio [14]: 8
- hemolysis at 1 h, 7.8 ug/ml [15]: 0%
- MIC [16]: < 0.1 µM
- selectivity ratio [17]: 4
- hemolysis at 1 h, 1.95 ug/ml [18]: 0%
- selectivity ratio [19]: 130
- selectivity ratio [20]: 522
- selectivity ratio [21]: 130
- selectivity ratio [22]: 16
- selectivity ratio [23]: 8
- selectivity ratio [24]: 8
- MIC [25]: 0.19 µM (≈ 0.0597 µg/mL)
- MIC50 [26]: 6.2 µM (≈ 1.95 µg/mL)
- MIC [27]: 0.76 µM (≈ 0.239 µg/mL)
- MIC [28]: 0.76 µM (≈ 0.239 µg/mL)
- MIC [29]: 12.4 µM (≈ 3.9 µg/mL)
- MIC50 [30]: 6.2 µM (≈ 1.95 µg/mL)
- hemolysis at 1 h, 3.9 ug/ml [31]: 0%

SMILES: CCCCCC(O)(Cn1cncn1)c1ccc(Cl)cc1Cl (centres undefined)
- selectivity ratio [1]: 138
- hemolysis at 1 h, 31.3 ug/ml [2]: 90.5%
- selectivity ratio [3]: 8
- selectivity ratio [4]: 16
- MIC50 [5]: 5.9 µM (≈ 1.94 µg/mL)
- EC50 at 24 h [6]: > 31.3 µg/mL
- selectivity ratio [7]: 17
- selectivity ratio [8]: 1100
- MIC [9]: 11.9 µM (≈ 3.91 µg/mL)
- MIC50 [10]: 5.9 µM (≈ 1.94 µg/mL)
- selectivity ratio [11]: 130
- selectivity ratio [12]: 17
- selectivity ratio [13]: 1040
- selectivity ratio [14]: 16
- hemolysis at 1 h, 7.8 ug/ml [15]: 0%
- MIC [16]: < 0.09 µM
- selectivity ratio [17]: 17
- hemolysis at 1 h, 1.95 ug/ml [18]: 0%
- selectivity ratio [19]: 69
- selectivity ratio [20]: 69
- selectivity ratio [21]: 65
- selectivity ratio [22]: 32
- selectivity ratio [23]: 16
- selectivity ratio [24]: 8
- MIC [25]: 1.5 µM (≈ 0.492 µg/mL)
- MIC50 [26]: 5.9 µM (≈ 1.94 µg/mL)
- MIC [27]: 0.73 µM (≈ 0.24 µg/mL)
- MIC [28]: 1.5 µM (≈ 0.492 µg/mL)
- MIC [29]: 11.9 µM (≈ 3.91 µg/mL)
- MIC50 [30]: 5.9 µM (≈ 1.94 µg/mL)
- hemolysis at 1 h, 3.9 ug/ml [31]: 0%

SMILES: CCCCCCC(O)(Cn1cncn1)c1ccccc1F (centres undefined)
- selectivity ratio [1]: 16
- hemolysis at 1 h, 31.3 ug/ml [2]: 8.7%
- selectivity ratio [3]: 8
- selectivity ratio [4]: 32
- MIC50 [5]: 3.3 µM (≈ 0.962 µg/mL)
- EC50 at 24 h [6]: > 31.3 µg/mL
- selectivity ratio [7]: 130
- selectivity ratio [8]: 261
- MIC [9]: 13.4 µM (≈ 3.9 µg/mL)
- MIC50 [10]: 3.3 µM (≈ 0.962 µg/mL)
- selectivity ratio [11]: 16
- selectivity ratio [12]: 1
- selectivity ratio [13]: 261
- selectivity ratio [14]: 1
- hemolysis at 1 h, 7.8 ug/ml [15]: 0%
- MIC [16]: 0.41 µM (≈ 0.119 µg/mL)
- selectivity ratio [17]: 32
- hemolysis at 1 h, 1.95 ug/ml [18]: 0%
- selectivity ratio [19]: 65
- selectivity ratio [20]: 522
- selectivity ratio [21]: 65
- selectivity ratio [22]: 32
- selectivity ratio [23]: 32
- selectivity ratio [24]: 1 to 2
- MIC [25]: 0.21 µM (≈ 0.0612 µg/mL)
- MIC50 [26]: 0.82 µM (≈ 0.239 µg/mL)
- MIC [27]: 6.7 µM (≈ 1.95 µg/mL)
- MIC [28]: 1.6 µM (≈ 0.466 µg/mL)
- MIC [29]: 53.5 to 107 µM (≈ 15.6 to 31.3 µg/mL)
- MIC50 [30]: 3.3 µM (≈ 0.962 µg/mL)
- hemolysis at 1 h, 3.9 ug/ml [31]: 0%

SMILES: CCCCC(O)(Cn1cncn1)c1ccc(F)cc1F (centres undefined)
- selectivity ratio [1]: 16
- hemolysis at 1 h, 31.3 ug/ml [2]: 3.7%
- selectivity ratio [3]: 2
- selectivity ratio [4]: 1
- MIC50 [5]: 55.5 µM (≈ 15.6 µg/mL)
- EC50 at 24 h [6]: 36 µg/mL (≈ 128 µM)
- selectivity ratio [7]: 2
- selectivity ratio [8]: 1040
- MIC [9]: 55.5 µM (≈ 15.6 µg/mL)
- MIC50 [10]: 112 µM (≈ 31.4 µg/mL)
- selectivity ratio [11]: 19
- selectivity ratio [12]: 2
- selectivity ratio [13]: 1200
- selectivity ratio [14]: 2
- hemolysis at 1 h, 7.8 ug/ml [15]: 0%
- MIC [16]: < 0.11 µM
- selectivity ratio [17]: 2
- hemolysis at 1 h, 1.95 ug/ml [18]: 0%
- selectivity ratio [19]: 16
- selectivity ratio [20]: 522
- selectivity ratio [21]: 19
- selectivity ratio [22]: 5
- selectivity ratio [23]: 1
- selectivity ratio [24]: 2
- MIC [25]: 0.21 µM (≈ 0.0591 µg/mL)
- MIC50 [26]: 55.5 µM (≈ 15.6 µg/mL)
- MIC [27]: 6.9 µM (≈ 1.94 µg/mL)
- MIC [28]: 6.9 µM (≈ 1.94 µg/mL)
- MIC [29]: 55.5 µM (≈ 15.6 µg/mL)
- MIC50 [30]: 112 µM (≈ 31.4 µg/mL)
- hemolysis at 1 h, 3.9 ug/ml [31]: 0%
